KCNK3 block: human KCNK3 channel inhibition, primary screen; CHO-KCNK3 thallium flux, FluxOR fluorescence; active compounds read low; B-score at 10 µM; actives 0.84% (n = 340,000); AID 602410;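 active = B-score under library mean minus 4 SD, starting fluorescence ratio at most library mean plus 5 SD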;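 note: more negative B-score means stronger inhibition of thallium flux through KCNK3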
hERG rescue: compounds protecting human hERG from proarrhythmic drug block; CHO-hERG, FluxOR thallium flux, dofetilide IC70 present; activation (rescue from dofetilide block), less the hit threshold, % at 10 µM; actives 0.51% (n = 310,000); AID 1511;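 active = activation above the mean of controls blocked by dofetilide plus 5 SD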;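 note: thallium influx through hERG after potassium depolarization seen as dye fluorescence rise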
KCNQ1 block: inhibitors of human KCNQ1 potassium channel. P51787. CHO-K1 KCNQ1, FluxOR thallium flux fluorescence; active compounds read high. actives 1.3% (n = 310,000). B-score at 10 µM;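 active = compounds whose thallium flux B-score, printed positive for inhibition, exceeds three library SD while starting fluorescence stays within three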;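 note: channel opened by potassium depolarization with thallium stimulus after 20 min compound exposure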
KCNQ1 act: human KCNQ1 channel potentiation or activation; CHO-K1 KCNQ1, thallium flux FluxOR fluorescence; active compounds read high; B-score at 10 µM; AID 2648; actives 0.35% (n = 310,000);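 active = fluorescence ratio B-score, a plate-corrected score, at least three library SD, with initial intensity B-score within 5 SD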
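System: CHO-K1 cells stably expressing KCNQ1 / Medium: assay buffer for compound exposure, DMSO matched across wells / Reagent: thallium- and potassium-containing depolarizing buffer / Compound: one concentration, matched DMSO / Incubation: 20 min compound pretreatment at room temperature / Measured by: kinetic FluxOR fluorescence, 10 s baseline plus 110 s post-stimulus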
KCNK9 block: human KCNK9 channel inhibition; Q9NPC2; B-score at 10 µM; actives 1.2% (n = 310,000); AID 488922; HEK293 KCNK9, FluxOR thallium flux fluorescence; active compounds read low;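 active = ratio B-score over 3 SD below the library mean, with starting fluorescence within 5 SD of its mean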;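 note: negative B-score means less thallium flux so channel inhibition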
Target sequence (Q9NPC2 whole entry, looked up): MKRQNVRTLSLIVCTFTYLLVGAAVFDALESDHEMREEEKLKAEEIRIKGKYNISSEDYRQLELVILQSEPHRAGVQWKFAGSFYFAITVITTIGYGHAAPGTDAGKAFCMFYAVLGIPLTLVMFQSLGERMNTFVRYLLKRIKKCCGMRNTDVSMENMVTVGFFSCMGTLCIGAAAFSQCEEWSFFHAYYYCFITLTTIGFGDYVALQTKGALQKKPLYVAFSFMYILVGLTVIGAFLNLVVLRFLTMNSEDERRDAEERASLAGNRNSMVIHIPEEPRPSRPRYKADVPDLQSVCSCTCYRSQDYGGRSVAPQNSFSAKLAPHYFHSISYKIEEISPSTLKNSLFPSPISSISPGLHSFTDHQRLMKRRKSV
KCNK9 block conf: confirmation of human KCNK9 potassium channel inhibitors; shares compounds with KCNK9 block; HEK293 KCNK9 cells, FluxOR thallium flux fluorescence; inhibition, % at 10 µM; actives 43% (n = 4,900);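 active = thallium signal inhibited by more than 5 SD of the compound-free buffer control wells, on both duplicate plates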;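 note: 0% = assay buffer control wells without compound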
Kir21 sel: selectivity of KCNK9 modulators against mouse Kir2.1 | inhibition, % at 10 µM | AID 492993 | Kir2.1 cells, FluxOR thallium flux fluorescence | actives 4% (n = 4,900) | shares compounds with KCNK9 block;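 active = thallium signal drop more than 5 SD beyond the mean of the no-compound control wells, seen in both duplicate plates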;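 note: signal is fluorescence rise after thallium addition divided by baseline fluorescence; plate controls were assay buffer only for no effect and full block by chlorpromazine control for full effect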
KCNK9 uninduced: second counter-screen for KCNK9 modulators: effect in non-induced cells. shares compounds with KCNK9 block. non-induced KCNK9-HEK293, FluxOR thallium flux. inhibition, % at 10 µM. actives 40% (n = 4,900);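 active = thallium signal drop beyond 5 SD of the untreated control mean, on both duplicate plates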;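 note: plate controls were buffer only IC0 wells for no effect and SID17386958 at its maximal inhibitory level for full effect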
The depositor's hits bear a star; i = inactive; x = no result given. Most compounds without a hit are left out; they make up all but 3.1% or so of the library.

SMILES	KCNK3 block	hERG rescue	KCNQ1 block	KCNQ1 act	KCNK9 block	KCNK9 block conf	Kir21 sel	KCNK9 uninduced
COc1ccc(C)cc1NC(=O)CN(Cc1nnc(-c2ccc(Cl)cc2)o1)C1CCCC1	i	-18	i	i	-12*	36%*	i	32%*
O=C(OCC(=O)N1CCc2ccccc21)c1cccc(S(=O)(=O)N2CCCc3ccccc32)c1	i	-4	i	i	i	i	i	i
Cc1ccc(NC(=O)COC(=O)c2cc(-c3cccs3)nn2-c2ccccc2)cc1[N+](=O)[O-]	i	-5	i	i	i	x	x	x
CCCc1nc2oc3c(Cl)ncnc3c2c2c1CCCC2	i	-4	i	i	i	x	x	x
CCCN(C(=O)CSc1ccccc1C(=O)O)C1CCS(=O)(=O)C1 (stereo not given)	i	x	x	x	x	x	x	x
CSc1nc(C)cc(-n2ccc(=O)[nH]c2=O)n1	i	-2	i	i	i	x	x	x
Cc1ccc(CSCC(=O)N/N=C/c2cccc(OC3CSC3)c2)cc1	i	-9	i	i	i	i	i	i
COc1ccc(/C=N/n2c(-c3ccccc3)n[nH]c2=S)cc1	i	-1	i	i	i	x	x	x
CC(=O)c1cccc(NC(=O)C(C)OC(=O)c2ccc(-n3cnnn3)cc2)c1 (stereo not given)	i	x	x	x	x	x	x	x
Cc1ccc(S(=O)(=O)NCCNC(=O)c2ccccc2)cc1	i	1	i	i	i	x	x	x
Cc1ccc(C(=O)N2CC(C)SC2=Nc2cccc(S(=O)(=O)N(C)C)c2)cc1 (stereo not given)	i	-10	i	i	i	x	x	x
COc1ccc(NC(=O)c2ccco2)c(OC)c1	i	-7	i	i	i	x	x	x
C[C@@H]1CN(C(=O)c2nc3ccc(Cl)cn3c2CNCC[C@@H]2C[C@@H]3C=C[C@H]2C3)C[C@H](C)O1	i	-7	i	i	i	x	x	x
O=C(c1ncn(Cc2ccccc2)c1C(=O)N1CCc2ccccc2C1)N1CCc2ccccc2C1	i	x	x	x	x	x	x	x
N#CC1(Cc2ccccc2)c2ccccc2C=CN1C(=O)c1ccccc1 (stereo not given)	i	-19	6*	i	-9.8*	46%*	i	31%*
COc1ccc(CCNC(=O)CCNC(=O)c2ccco2)cc1	i	-8	i	i	i	x	x	x
CCOC(=O)c1c(C)oc2ccc(NS(=O)(=O)c3ccc4c5c(cccc35)C(=O)N4)cc12	i	-11	i	i	-10*	36%*	i	i
Cc1cc(C)c2cc(C(=O)N3CCC(Cc4ccccc4)CC3)[nH]c2c1	i	-13	i	i	i	i	i	i
O=C(Nc1cc(Sc2nc3ccccc3s2)cc([N+](=O)[O-])c1)c1ccccc1F	i	-20	i	i	-9*	32%*	i	30%*
C=CCc1ccc(O)c(-c2cc(CC=C)ccc2O)c1	i	-12	i	i	-17*	62%*	i	i
CCOC(=O)N/N=C/c1cc(C)n(-c2cccc3ccccc23)c1C	i	-5	i	i	-8.3*	48%*	i	36%*
C/C(=N\NC(=O)c1cc(C)nc2ccccc12)c1ccco1	i	-14	i	i	i	x	x	x
O=C(OCC(=O)N1CCc2ccccc21)c1c2c(nc3ccccc13)CCCCC2	i	-3	i	i	-13*	52%*	i	34%*
